Source: PubChem BioAssay
Most compounds without a hit are left out; they make up all but 2% or so of the library.
LMPTP inh = blocks human LMPTP phosphatase. inhibition, % at 20 µM. P24666. recombinant LMPTP-A, OMFP fluorogenic substrate, fluorescence intensity. 0.22% of 360,000 active;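 active means compounds that cut the enzyme signal by at least half of the control window in the single-dose screen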;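 further: plate controls were DMSO wells with enzyme plus substrate for no effect and substrate without enzyme for full effect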
Target sequence (P24666 whole entry, looked up): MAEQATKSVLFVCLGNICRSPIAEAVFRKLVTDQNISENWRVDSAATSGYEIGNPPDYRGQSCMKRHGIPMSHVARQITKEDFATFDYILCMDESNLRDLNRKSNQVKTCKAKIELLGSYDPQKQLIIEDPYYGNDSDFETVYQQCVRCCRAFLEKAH
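Assay system: LMPTP-A, protein tyrosine phosphatase of low molecular weight / Medium: pH 6.0 Bis-Tris buffer with DTT and Triton X-100 / Schedule: 50 min enzyme reaction at room temperature, protected from light / Measured by: endpoint fluorescence intensity from OMFP dephosphorylation / Read-out basis: % inhibition relative to no-enzyme and uninhibited control wells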
DNMT1 block = inhibitors of human DNMT1; P26358; DNMT1 molecular beacon, Hinp1I cleavage, fluorescence; inhibition (reported as % activation of signal), % at 10 µM; 0.83% of 360,000 active; AID 588458; in the data active means inhibition above about 50%
Scp1 inh = inhibitors of human Scp-1 phosphatase | Q9GZU7 | Recombinant Scp1, phosphopeptide, malachite green phosphate absorbance | inhibition, % at 20 µM | 0.88% of 340,000 active | AID 493091;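 active means inhibition above about 50% at 20 µM, limit read from the data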;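 further: plate controls were DMSO wells with enzyme for no effect and wells lacking enzyme for full effect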
Target sequence (Q9GZU7 76-261 limits assumed): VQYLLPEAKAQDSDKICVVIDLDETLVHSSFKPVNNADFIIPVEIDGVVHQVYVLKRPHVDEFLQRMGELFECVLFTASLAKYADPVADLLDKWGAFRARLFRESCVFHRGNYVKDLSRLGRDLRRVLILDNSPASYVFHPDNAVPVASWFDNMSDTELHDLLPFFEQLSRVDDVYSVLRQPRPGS
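Times: enzyme reaction 45 min at room temperature, colour 5 min, stabilisation 30 min. Material: SCP-1 catalytic fragment, aa 76-261. Medium: Acidic Tris acetate buffer with magnesium and detergent. Signal: colorimetric free-phosphate detection, absorbance 630 nm. Read-out basis: % inhibition of SCP-1 phosphate liberation. Reagent: Phosphorylated 17-residue peptide substrate.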
Rpn11 inh = Rpn11 (human) deubiquitinase inhibition; O00487; human 26S proteasome, Ub4-pepOG fluorescence polarization; 20S core pre-blocked with epoxomicin; inhibition, % at 20 µM; 0.59% of 360,000 active; AID 588493;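 active means inhibition at 20 µM, scaled to each plate's controls, above about 33%, limit read from the data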
Target sequence (O00487 whole entry, looked up): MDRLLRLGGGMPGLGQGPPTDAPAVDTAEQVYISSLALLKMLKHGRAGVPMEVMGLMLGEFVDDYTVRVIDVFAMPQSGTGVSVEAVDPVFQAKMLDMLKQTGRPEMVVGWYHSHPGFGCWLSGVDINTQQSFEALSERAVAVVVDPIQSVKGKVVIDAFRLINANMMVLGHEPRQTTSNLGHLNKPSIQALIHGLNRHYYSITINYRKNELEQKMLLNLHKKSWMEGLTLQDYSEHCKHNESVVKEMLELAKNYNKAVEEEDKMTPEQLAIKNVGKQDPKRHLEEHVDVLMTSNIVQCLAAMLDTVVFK
STEP inh = STEP (human) phosphatase inhibition; P54829; recombinant STEP, OMFP fluorogenic substrate, fluorescence; inhibition, % at 20 µM; 0.25% of 360,000 active; AID 588621;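 active means inhibition at 20 µM, scaled per plate between control wells, above about 37%, limit read from the data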;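 further: 0% = DMSO with enzyme and substrate and 100% = substrate only without enzyme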
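Also added – OMFP at 25 µM · Test system – STEP tyrosine phosphatase · Technique – FITC-channel fluorescence of OMFP product · Schedule – 20 min at room temperature, dark · Evaluation – control-normalized % inhibition with plate pattern correction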
Rpn11 inh conf = Rpn11 inhibition confirmation, single concentration. shares compounds with Rpn11 inh. purified human 26S proteasome, Ub4-pepOG fluorescence polarization; proteasome pretreated with epoxomicin. 29% of 1,900 active. inhibition, % at 20 µM
MMP-2 counter = counter-screen for RPN11 inhibitors: inhibition of human MMP-2 | recombinant MMP-2, FRET peptide cleavage fluorescence | 4% of 1,900 active | inhibition, % at 20 µM | shares compounds with Rpn11 inh;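 further: human MMP-2 activated beforehand with APMA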
Thrombin FP = blocks bovine thrombin, flagging nonselective RPN11 hits; inhibition, % at 20 µM; AID 602333; 13% of 1,900 active; bovine thrombin cleavage of Ub4-pepOG, fluorescence polarization; shares compounds with Rpn11 inh;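 active means mean inhibition at least 40% at 20 µM, or signal 3 deviations below plate average, so some actives read negative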;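 further: plate controls were thrombin with DMSO for no effect and buffer wells lacking thrombin for full effect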
Starred values were filed as active, the others as inactive. Unless noted, no stated cut-off is given here; in the data, active means inhibition above about 40%; inactive means the rest.

For C[C@H](NC(=O)C1CCN(S(=O)(=O)c2ccccc2)CC1)C(=O)NCc1ccc(Cl)cc1Cl the results were LMPTP inh 2.9, DNMT1 block 0.9, Scp1 inh 5.1, Rpn11 inh 0.9 and STEP inh 0.0.
For C[C@H]1CN([C@@H](C)CO)C(=O)c2cc(C#Cc3ccccn3)cnc2O[C@@H]1CN(C)Cc1ccccc1 the results were LMPTP inh -1.3, DNMT1 block 3.8, Rpn11 inh -10.7 and STEP inh 1.4.
For COc1ccc(N=C2NC(=O)/C(=C/c3ccc(O)c(OC)c3)S2)cc1 the results were LMPTP inh 1.4, DNMT1 block -9.5, Scp1 inh -3.9, Rpn11 inh 145.3*, STEP inh -1.8, Rpn11 inh conf 49.3*, MMP-2 counter 1.7 and Thrombin FP 68.0*.
`CC(=O)Nc1cc(-c2ccsc2)cn2c(-c3ccc(F)cc3)cnc12` gave LMPTP inh -1.0, DNMT1 block -8.3, Rpn11 inh 28.0 and STEP inh -1.8.
`COc1cccc(COCC(O)CN2CCC(C(N)=O)CC2)c1` (stereo unspecified) gave LMPTP inh 0.6, DNMT1 block -3.6, Scp1 inh -15.1, Rpn11 inh 3.1 and STEP inh 1.3.
For Cc1ccc(S(=O)(=O)N2CCN(C(=O)COC(=O)/C=C/c3ccc([N+](=O)[O-])cc3)CC2)c(C)c1 the results were LMPTP inh 0.6, DNMT1 block 6.8, Scp1 inh -2.4, Rpn11 inh 64.7*, STEP inh -3.9, Rpn11 inh conf -1.1, MMP-2 counter -4.2 and Thrombin FP -4.4.
For CCOC(=O)C1CCCN(C2=NC(=O)/C(=C/c3ccc(O)c(OCC)c3)S2)C1 (stereo unspecified) the results were LMPTP inh -0.4, DNMT1 block 0.7, Scp1 inh 13.5, Rpn11 inh 77.0*, STEP inh 1.6, Rpn11 inh conf 36.9, MMP-2 counter -55.9 and Thrombin FP 30.1.
For Cn1c(SCC(=O)NNC(=O)Nc2ccccc2)nnc1-c1ccccc1 the results were LMPTP inh -0.4, DNMT1 block 1.4, Scp1 inh -9.8, Rpn11 inh 4.5 and STEP inh -0.6.
For COc1ccc2cc(C(=O)Nc3ccccc3)sc(=O)c2c1OC the results were LMPTP inh 1.6, DNMT1 block 6.5, Scp1 inh 36.3, Rpn11 inh -3.4 and STEP inh 8.0.
For CN(CC1CCCN(CCc2ccc(Cl)cc2)C1)C(=O)c1ccco1 (stereo unspecified) the results were LMPTP inh 1.3, DNMT1 block 2.1, Scp1 inh -0.1, Rpn11 inh -9.5 and STEP inh -3.2.
`CC1CCC2(CC1)NC(=O)N(CC(=O)NCCc1ccc(F)cc1)C2=O` (stereo unspecified) gave LMPTP inh -0.1, DNMT1 block -3.9, Scp1 inh 0.5, Rpn11 inh 2.9 and STEP inh -2.7.
For O=C(NCC1CCCO1)C(c1cccs1)N(Cc1cccs1)C(=O)c1ccc(-c2ccccc2)[nH]1 (stereo unspecified) the results were LMPTP inh 2.4, DNMT1 block -18.3, Scp1 inh -7.1, Rpn11 inh 52.2*, STEP inh -1.6, Rpn11 inh conf 13.9, MMP-2 counter 6.2 and Thrombin FP 13.1.
COc1ccc(Nc2nc(NC(C)C)nc3ccsc23)cc1OC was read as LMPTP inh 48.0, DNMT1 block -2.7, Rpn11 inh -3.7 and STEP inh 4.5.
For Cc1ccccc1Oc1ccc2c(c1)[C@@H]1C[C@H](N(C)C(=O)c3cccnc3)[C@H]([C@H](C)O)C(=O)N1CC2 the results were LMPTP inh -0.5, DNMT1 block 1.3, Rpn11 inh -0.9 and STEP inh 2.9.
Screening COc1cc(OCc2ccc(C)cc2)ccc1CNC[C@H]1O[C@@H](n2cnc(C(N)=O)n2)[C@H](O)[C@@H]1O returned LMPTP inh -1.2, DNMT1 block 0.8, Scp1 inh 4.1, Rpn11 inh -0.3 and STEP inh 4.8.
For O=C(COc1ccc2c3c(c(=O)oc2c1)CCC3)Nc1ccc(CCO)cc1 the results were LMPTP inh -1.6, DNMT1 block 6.7, Scp1 inh -0.3, Rpn11 inh 45.4*, STEP inh 7.0, Rpn11 inh conf 17.8, MMP-2 counter -37.7 and Thrombin FP 11.3.
For CCNC(=S)/N=C(\N)Nc1nc(C)c2cc(C)ccc2n1 the results were LMPTP inh 2.1, DNMT1 block -0.8, Scp1 inh 1.0, Rpn11 inh 43.6*, STEP inh 1.4, Rpn11 inh conf 20.3, MMP-2 counter -11.8 and Thrombin FP 19.6.
Cc1ccc(SCCc2cc[n+](CC(=O)c3ccccc3)cc2)cc1 was read as LMPTP inh 4.3, DNMT1 block -35.7, Scp1 inh -0.4, Rpn11 inh 37.5*, STEP inh -1.2, Rpn11 inh conf 2.1, MMP-2 counter -7.2 and Thrombin FP -8.6.
For COc1cccc(N=Nc2c(N)[nH]n3c(=O)cc(-c4ccccc4)nc23)c1 the results were LMPTP inh 8.0, DNMT1 block -13.7, Scp1 inh -8.5, Rpn11 inh -4.4 and STEP inh 7.8.
Screening O=[N+]([O-])c1cc2ncccc2c2ncccc12 returned LMPTP inh -1.3, DNMT1 block -2.6, Rpn11 inh -1.0 and STEP inh -2.6.
Screening O=c1ccc(NS(=O)(=O)c2ccccc2)cn1Cc1ccc(Cl)c(Cl)c1 returned LMPTP inh 1.1, DNMT1 block -18.1, Scp1 inh -10.8, Rpn11 inh 35.7*, STEP inh 3.9, Rpn11 inh conf 20.0, MMP-2 counter 28.1 and Thrombin FP 3.2.
Screening Cc1ccc(/C=C2\SC(=S)N(CCC(=O)NNC(=O)c3ccncc3)C2=O)cc1 returned LMPTP inh 0.0, DNMT1 block 3.2, Scp1 inh -3.8, Rpn11 inh 44.4*, STEP inh 0.5, Rpn11 inh conf 10.3, MMP-2 counter -28.4 and Thrombin FP 12.3.
For CCCCNC(=O)COC(=O)c1c2c(nc3ccccc13)/C(=C/c1cccs1)CC2 the results were LMPTP inh 4.2, DNMT1 block -23.5, Scp1 inh 5.5, Rpn11 inh 41.4*, STEP inh 5.3, Rpn11 inh conf 5.3, MMP-2 counter -57.7 and Thrombin FP -0.7.
